The record followed here is ChEMBL document CHEMBL2157923, “1,3-Azoles from ortho-naphthoquinones: synthesis of aryl substituted imidazoles and oxazoles and their potent activity against Mycobacterium tuberculosis” (Bioorg Med Chem, 2012).

The term MIC denotes the lowest concentration found to suppress growth.

SMILES strings stand for the structures. Values after ≈ are worked out from the molar mass of the structure shown. Active and inactive are the calls of the source. The rule behind the calls is not given here. Some results are limits rather than exact numbers.

Common to all, as to assay type: functional
The subject of assay [1] is Mycobacterium tuberculosis. Briefly: Antimycobacterial activity against isoniazid-resistant Mycobacterium tuberculosis ATCC 35822 after 7 days by resazurin microtitre assay. The gist of the method:
(§1)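 REMA MIC. Strains kept on Ogawa-Kudoh medium 14 days at 37 °C. Suspension vortexed and adjusted to McFarland tube 1 (3.2 × 10^6 cfu/mL), then diluted 1:20 in Middlebrook 7H9 with 10% OADC and glycerol. Compounds tested from 100 ug/mL down to 0.19 ug/mL. Incubated 7 days at 37 °C, resazurin added, 2 more days at 37 °C; colour change read.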

The subject of assay [2] is Mycobacterium tuberculosis. Briefly: Antimycobacterial activity against rifampicin-resistant Mycobacterium tuberculosis ATCC 35338 after 7 days by resazurin microtitre assay. The gist of the method: as §1
The test system of assay [3] is Mycobacterium tuberculosis. Description: Antimycobacterial activity against rifampicin-resistant Mycobacterium tuberculosis. The procedure, abridged:
as §1

With `CC1(C)CCc2c(c3ccccc3c3nc(-c4ccccc4C#N)oc23)O1`, the MIC in assay [1] (ATCC 35822, 168 h) was 17.6 µM (≈ 6.24 µg/mL); in assay [2] (ATCC 35338, 168 h), 17.6 µM (≈ 6.24 µg/mL).
`CC1(C)CCc2c(c3ccccc3c3nc(-c4cccc(C(F)(F)F)c4)[nH]c23)O1`: the MIC is 4 µM (≈ 1.59 µg/mL) in assay [1] (ATCC 35822, 168 h) and 4 µM (≈ 1.59 µg/mL) in assay [2] (ATCC 35338, 168 h).
Consider `CC1(C)CCc2c(c3ccccc3c3nc(-c4cccc(C#N)c4)oc23)O1`, for which the minimum inhibitory concentration (MIC) in assay [1] (ATCC 35822, 168 h) was determined as 17.6 µM (≈ 6.24 µg/mL); in assay [2] (ATCC 35338, 168 h), 17.6 µM (≈ 6.24 µg/mL).
For `CC1(C)CCc2c(c3ccccc3c3nc(-c4ccccn4)[nH]c23)O1`, the minimal inhibitory concentration (MIC) stood at 19 µM (≈ 6.26 µg/mL) in assay [1] (ATCC 35822, 168 h) and 19 µM (≈ 6.26 µg/mL) in assay [2] (ATCC 35338, 168 h).
Consider `CC1(C)CCc2c(c3ccccc3c3nc(-c4ccc(C(F)(F)F)cc4)[nH]c23)O1`, for which the MIC entry in assay [1] and in assay [2] was “inactive” throughout.
Turning to `CC1(C)CCc2c(c3ccccc3c3nc(-c4ccccc4[N+](=O)[O-])[nH]c23)O1`, the minimal inhibitory concentration (MIC) in assay [1] (ATCC 35822, 168 h) came to 16.7 µM (≈ 6.24 µg/mL); in assay [2] (ATCC 35338, 168 h) it was 33.5 µM (≈ 12.5 µg/mL).
For `CC1(C)Cc2c(c3ccccc3c3nc(-c4ccc([N+](=O)[O-])cc4)oc23)O1`, in assay [1] (ATCC 35822, 168 h), the MIC is > 278 µM.
On to `CC1(C)CCc2c(c3ccccc3c3nc(-c4ccccc4)[nH]c23)O1`, for which the MIC in assay [1] (ATCC 35822, 168 h) was 38 µM (≈ 12.5 µg/mL); in assay [2] (ATCC 35338, 168 h), > 304 µM.
For the molecule `CC1(C)CCc2c(c3ccccc3c3nc(-c4ccc(C#N)cc4)oc23)O1`, the MIC came out at 8.8 µM (≈ 3.12 µg/mL) in assay [1] (ATCC 35822, 168 h) and 4.4 µM (≈ 1.56 µg/mL) in assay [2] (ATCC 35338, 168 h).
On to `CC1(C)CCc2c(c3ccccc3c3nc(-c4cccc([N+](=O)[O-])c4)[nH]c23)O1`, for which the MIC entry in assay [1] and in assay [2] was “inactive” in each case.
Consider `CO[C@H]1/C=C/O[C@@]2(C)Oc3c(C)c(O)c4c(O)c(c(/C=N/N5CCN(C)CC5)c(O)c4c3C2=O)NC(=O)/C(C)=C\C=C\[C@H](C)[C@H](O)[C@@H](C)[C@@H](O)[C@@H](C)[C@H](OC(C)=O)[C@@H]1C` [RIFAMPIN], for which the MIC in assay [1] (ATCC 35822, 168 h) is ≤ 0.1 µM; in assay [2] (ATCC 35338, 168 h), > 4.8 µM.
With `CC1(C)CCc2c(c3ccccc3c3nc(-c4ccc(C#N)cc4)[nH]c23)O1`, the MIC entry in assay [1] and in assay [2] was “inactive” each time.
Turning to `CC1(C)CCc2c(c3ccccc3c3nc(-c4ccc(Cl)cc4)[nH]c23)O1`, the MIC in assay [1] (ATCC 35822, 168 h) is 17.2 µM (≈ 6.24 µg/mL); in assay [2] (ATCC 35338, 168 h), 17.2 µM (≈ 6.24 µg/mL).
In the case of `Cc1ccccc1-c1nc2c([nH]1)c1c(c3ccccc32)OC(C)(C)CC1`, the MIC in assay [1] (ATCC 35822, 168 h) was found to be 4.5 µM (≈ 1.54 µg/mL); in assay [2] (ATCC 35338, 168 h), 4.5 µM (≈ 1.54 µg/mL).
Take `Cc1ccc(-c2nc3c(o2)c2c(c4ccccc43)OC(C)(C)C2)cc1`: the MIC in assay [1] (ATCC 35822, 168 h) was > 304 µM.
On to `Cc1ccc(-c2nc3c([nH]2)c2c(c4ccccc43)OC(C)(C)C2)cc1`, for which the minimal inhibitory concentration (MIC) is > 304 µM in assay [1] (ATCC 35822, 168 h) and 304 µM (≈ 100 µg/mL) in assay [2] (ATCC 35338, 168 h).
`CC1(C)CCc2c(c3ccccc3c3nc(-c4cc5ccccc5cn4)[nH]c23)O1`: the MIC was ≤ 2 µM in assay [1] (ATCC 35822, 168 h) and ≤ 2 µM in assay [2] (ATCC 35338, 168 h).
For `C=CCC1=C(O)C(=O)c2ccccc2C1=O`, the minimum inhibitory concentration (MIC) in assay [1] (ATCC 35822, 168 h) came out at 467 µM (≈ 100 µg/mL); in assay [2] (ATCC 35338, 168 h), 117 µM (≈ 25 µg/mL).
Regarding `CC1(C)CCc2c(c3ccccc3c3nc(-c4cnc5ccccc5c4)[nH]c23)O1`, the MIC entry in assay [1] and in assay [2] was “inactive” throughout.
With `CC1(C)CCc2c(c3ccccc3c3nc(-c4ccc(F)cc4)[nH]c23)O1`, the MIC in assay [1] (ATCC 35822, 168 h) worked out at 18 µM (≈ 6.24 µg/mL); in assay [2] (ATCC 35338, 168 h) it was 18 µM (≈ 6.24 µg/mL).
Regarding `COc1ccccc1-c1nc2c([nH]1)c1c(c3ccccc32)OC(C)(C)CC1`, the MIC in assay [1] (ATCC 35822, 168 h) turned out to be 17.4 µM (≈ 6.24 µg/mL); in assay [2] (ATCC 35338, 168 h), 17.4 µM (≈ 6.24 µg/mL).
Turning to `CC1(C)CCc2c(c3ccccc3c3nc(-c4ccc(Br)cc4)[nH]c23)O1`, the MIC result in assay [1] and in assay [2] was “inactive” in each case.
Molecule `CC1(C)CCc2c(c3ccccc3c3nc(-c4ccc([N+](=O)[O-])cc4)[nH]c23)O1` registered an MIC in assay [1] (ATCC 35822, 168 h) of 4.2 µM (≈ 1.57 µg/mL). The MIC result in assay [2] was “inactive”.
Take `CC1(C)CCc2c(c3ccccc3c3nc(-c4ccccc4C(F)(F)F)[nH]c23)O1`: the MIC is 4 µM (≈ 1.59 µg/mL) in assay [1] (ATCC 35822, 168 h) and 2 µM (≈ 0.793 µg/mL) in assay [2] (ATCC 35338, 168 h).
On to `C=CCC1Cc2c(c3ccccc3c3nc4ccccc4nc23)OC1(C)C` (stereo not given), for which the minimum inhibitory concentration (MIC) in assay [3] turned out to be 0.78 µg/mL (≈ 2.2 µM).
For `NNC(=O)c1ccncc1` [ISONIAZID], the MIC in assay [1] (ATCC 35822, 168 h) is 7.3 µM (≈ 1 µg/mL); in assay [2] (ATCC 35338, 168 h), ≤ 0.4 µM.
Consider `CC1(C)CCc2c(c3ccccc3c3nc(-c4ccccc4Br)[nH]c23)O1`, for which the minimum inhibitory concentration (MIC) was determined as 15.3 µM (≈ 6.23 µg/mL) in assay [1] (ATCC 35822, 168 h) and 15.3 µM (≈ 6.23 µg/mL) in assay [2] (ATCC 35338, 168 h).
For the molecule `CC1(C)CCc2c(c3ccccc3c3nc(-c4cccc(Br)c4)[nH]c23)O1`, the MIC amounted to 15.3 µM (≈ 6.23 µg/mL) in assay [1] (ATCC 35822, 168 h) and 15.3 µM (≈ 6.23 µg/mL) in assay [2] (ATCC 35338, 168 h).
As to `CC1(C)CCc2c(c3ccccc3c3nc(-c4cccc(F)c4)[nH]c23)O1`, the minimal inhibitory concentration (MIC) in assay [1] (ATCC 35822, 168 h) worked out at 18 µM (≈ 6.24 µg/mL); in assay [2] (ATCC 35338, 168 h), 18 µM (≈ 6.24 µg/mL).
As to `CC1(C)CCc2c(c3ccccc3c3nc(-c4cccnc4)[nH]c23)O1`, the MIC entry in assay [1] and in assay [2] was “inactive” throughout.
`CC1(C)CCc2c(c3ccccc3c3nc(-c4cccc(C#N)c4)[nH]c23)O1`: the MIC result in assay [1] and in assay [2] was “inactive” each time.
As to `CC1Cc2c(c3ccccc3c3nc(-c4ccc([N+](=O)[O-])cc4)oc23)O1` (stereo not given), the MIC was > 289 µM in assay [1] (ATCC 35822, 168 h) and 289 µM (≈ 100 µg/mL) in assay [2] (ATCC 35338, 168 h).
Turning to `CC1(C)Cc2c(c3ccccc3c3nc(-c4ccccc4)[nH]c23)O1`, the minimum inhibitory concentration (MIC) is > 318 µM in assay [1] (ATCC 35822, 168 h) and 318 µM (≈ 100 µg/mL) in assay [2] (ATCC 35338, 168 h).
On to `CC1CC2=C(O1)c1ccccc1C(=O)C2=O` (stereo not given), for which the MIC result in assay [1] and in assay [2] was “inactive” throughout.
